Assay results reported in ChEMBL document CHEMBL1833848, “New betulinic acid derivatives as potent proteasome inhibitors” (Bioorg Med Chem Lett, 2011).
Active and inactive are the calls of the source. No cut-off for these calls is given here. Where a SMILES comes first, the peptide text is derived from it.

How the values were obtained:
[1] = Inhibition of human 20S proteasome chymotrypsin-like activity using Suc-Leu-Leu-Val-Tyr-AMC fluorogenic substrate by fluorimetry
Summary of the method: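 IC50 values are the averages of three independent experiments.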

Homo sapiens [2] = species: Homo sapiens; test: Ratio of lactacystin IC50 to compound IC50 for human 20S proteasome
Homo sapiens [3] = species: Homo sapiens; test: Ratio of LLM-F IC50 to compound IC50 for human 20S proteasome
Homo sapiens [4] = species: Homo sapiens; test: Ratio of bevirimat IC50 to compound IC50 for human 20S proteasome
[5] = system: Human immunodeficiency virus 1; test: Antiviral activity against drug-resistant HIV1 isolate; format: functional, organism-based
[6] = system: Human immunodeficiency virus 1; test: Antiviral activity against HIV1; format: functional, organism-based
[7] = Inhibition of human 20S proteasome trypsin-like activity using Bz-VGR-AMC fluorogenic substrate by fluorimetry
Homo sapiens [8] = species: Homo sapiens; test: Inhibition of human 20S proteasome caspase-like activity using (Z)-LLE-bNA fluorogenic substrate by fluorimetry

Structure (SMILES)	IC50 [1] [µM]	other results
C=C(C)[C@@H]1CC[C@]2(C(=O)O)CC[C@]3(C)[C@H](CC[C@H]4C3(C)CC[C@H]3C(C)(C)[C@@H](OC(=O)COCC(=O)O)CC[C@@]34C)[C@@H]12 (single isomer, unassigned)	> 40	
C=C(C)[C@@H]1CC[C@]2(C(=O)O)CC[C@]3(C)[C@H](CC[C@H]4C3(C)CC[C@H]3C(C)(C)[C@@H](OC(=O)c5ccccc5Br)CC[C@@]34C)[C@@H]12 (single isomer, unassigned)	7.99	
CSCC[C@@H](C=O)NC(=O)[C@H](CC(C)C)NC(=O)[C@H](CC(C)C)NC(C)=O (Ac-Leu-Leu-Met-aldehyde)	5.25	
C=C(COCCc1ccc(Br)cc1)[C@@H]1CC[C@]2(C(=O)N[C@@H](CC(C)C)C(=O)O)CC[C@]3(C)[C@H](CC[C@H]4C3(C)CC[C@H]3C(C)(C)[C@@H](O)CC[C@@]34C)[C@@H]12 (single isomer, unassigned)	1.56	Ratio IC50 (Homo sapiens [2]): 3; Ratio IC50 (Homo sapiens [3]): 3
C=C(C)[C@@H]1CC[C@]2(C(=O)O)CC[C@]3(C)[C@H](CC[C@H]4C3(C)CC[C@H]3C(C)(C)[C@@H](OC(=O)Cc5cccc(CC(=O)O)c5)CC[C@@]34C)[C@@H]12 (single isomer, unassigned)	1.42	Ratio IC50 (Homo sapiens [2]): 4; Ratio IC50 (Homo sapiens [3]): 4; Ratio IC50 (Homo sapiens [4]): 6
C=C(C)[C@@H]1CC[C@]2(C(=O)NCCCCCCCC(=O)N[C@@H](CC(C)C)[C@H](O)CC(=O)O)CC[C@]3(C)[C@H](CC[C@H]4C3(C)CC[C@H]3C(C)(C)[C@@H](O)CC[C@@]34C)[C@@H]12 (single isomer, unassigned)	> 40	
C=C(COCCC)[C@@H]1CC[C@]2(C(=O)N[C@@H](CC(C)C)C(=O)O)CC[C@]3(C)[C@H](CC[C@H]4C3(C)CC[C@H]3C(C)(C)[C@@H](O)CC[C@@]34C)[C@@H]12 (single isomer, unassigned)	3.67	
C=C(C)[C@@H]1CC[C@]2(C(=O)O)CC[C@]3(C)[C@H](CC[C@H]4C3(C)CC[C@H]3C(C)(C)[C@@H](OC(=O)c5ccc6c(c5)OCO6)CC[C@@]34C)[C@@H]12 (single isomer, unassigned)	> 40	
C=C(C)[C@@H]1CC[C@]2(C(=O)O)CC[C@]3(C)[C@H](CC[C@H]4C3(C)CC[C@H]3C(C)(C)[C@@H](OC(=O)c5ccccc5)CC[C@@]34C)[C@@H]12 (single isomer, unassigned)	11.1	
C=C(CBr)[C@@H]1CC[C@]2(C(=O)N[C@@H](CC(C)C)C(=O)O)CC[C@]3(C)[C@H](CC[C@H]4C3(C)CC[C@H]3C(C)(C)[C@@H](O)CC[C@@]34C)[C@@H]12 (single isomer, unassigned)	5.85	
C=C(C)[C@@H]1CC[C@]2(C(=O)O)CC[C@]3(C)[C@H](CC[C@H]4C3(C)CC[C@H]3C(C)(C)[C@@H](OC(=O)C5CC=CCC5C(=O)O)CC[C@@]34C)[C@@H]12 (single isomer, unassigned)	2.96	
C=C(C)[C@@H]1CC[C@]2(C(=O)O)CC[C@]3(C)[C@H](CC[C@H]4C3(C)CC[C@H]3C(C)(C)[C@@H](OC(=O)c5ccc(OC)c(OC)c5)CC[C@@]34C)[C@@H]12 (single isomer, unassigned)	> 40	
C=C(C)[C@@H]1CC[C@]2(C(=O)O)CC[C@]3(C)[C@H](CC[C@H]4C3(C)CC[C@H]3C(C)(C)[C@@H](OC(=O)c5cc(OC)c(OC)c(OC)c5)CC[C@@]34C)[C@@H]12 (single isomer, unassigned)	> 40	
C=C(C)[C@@H]1CC[C@]2(C(=O)N[C@@H](CC(C)C)C(=O)O)CC[C@]3(C)[C@H](CC[C@H]4C3(C)CC[C@H]3C(C)(C)[C@@H](O)CC[C@@]34C)[C@@H]12 (single isomer, unassigned)	> 40	
C=C(COCCc1ccccc1)[C@@H]1CC[C@]2(C(=O)N[C@@H](CC(C)C)C(=O)O)CC[C@]3(C)[C@H](CC[C@H]4C3(C)CC[C@H]3C(C)(C)[C@@H](O)CC[C@@]34C)[C@@H]12 (single isomer, unassigned)	2.47	
C=C(C)[C@@H]1CC[C@]2(C(=O)O)CC[C@]3(C)[C@H](CC[C@H]4C3(C)CC[C@H]3C(C)(C)[C@@H](OC(=O)c5cccc(Br)c5)CC[C@@]34C)[C@@H]12 (single isomer, unassigned)	7.05	
C=C(C)[C@@H]1CC[C@]2(C(=O)O)CC[C@]3(C)[C@H](CC[C@H]4C3(C)CC[C@H]3C(C)(C)[C@@H](OC(=O)c5ccc(Br)cc5)CC[C@@]34C)[C@@H]12 (single isomer, unassigned)	> 40	
C=C(C)[C@@H]1CC[C@]2(C(=O)O)CC[C@]3(C)[C@H](CC[C@H]4C3(C)CC[C@H]3C(C)(C)[C@@H](OC(=O)c5cc(OC)c(OC)cc5OC)CC[C@@]34C)[C@@H]12 (single isomer, unassigned)	10.9	
C=C(COCC)[C@@H]1CC[C@]2(C(=O)N[C@@H](CC(C)C)C(=O)O)CC[C@]3(C)[C@H](CC[C@H]4C3(C)CC[C@H]3C(C)(C)[C@@H](O)CC[C@@]34C)[C@@H]12 (single isomer, unassigned)	13.2	
C=C(C)[C@@H]1CC[C@]2(C(=O)O)CC[C@]3(C)[C@H](CC[C@@H]4[C@@]5(C)CC[C@H](OC(=O)CC(C)(C)C(=O)O)C(C)(C)[C@@H]5CC[C@]43C)[C@@H]12 [BEVIRIMAT]	9.2	EC50 [5]: < 0.01 µM; EC50 [6]: < 0.01 µM; IC50 [7]: 26.3 µM; inhibition (Homo sapiens [8]): inactive
C=C(COCCc1ccc(F)cc1)[C@@H]1CC[C@]2(C(=O)N[C@@H](CC(C)C)C(=O)O)CC[C@]3(C)[C@H](CC[C@H]4C3(C)CC[C@H]3C(C)(C)[C@@H](O)CC[C@@]34C)[C@@H]12 (single isomer, unassigned)	2.4	
C=C(COCCN1CCOCC1)[C@@H]1CC[C@]2(C(=O)N[C@@H](CC(C)C)C(=O)O)CC[C@]3(C)[C@H](CC[C@H]4C3(C)CC[C@H]3C(C)(C)[C@@H](O)CC[C@@]34C)[C@@H]12 (single isomer, unassigned)	3.13	
C=C(COCCc1ccc(Cl)cc1)[C@@H]1CC[C@]2(C(=O)N[C@@H](CC(C)C)C(=O)O)CC[C@]3(C)[C@H](CC[C@H]4C3(C)CC[C@H]3C(C)(C)[C@@H](O)CC[C@@]34C)[C@@H]12 (single isomer, unassigned)	1.8	Ratio IC50 (Homo sapiens [2]): 3; Ratio IC50 (Homo sapiens [3]): 3
C=C(COCCc1ccc(OC)cc1)[C@@H]1CC[C@]2(C(=O)N[C@@H](CC(C)C)C(=O)O)CC[C@]3(C)[C@H](CC[C@H]4C3(C)CC[C@H]3C(C)(C)[C@@H](O)CC[C@@]34C)[C@@H]12 (single isomer, unassigned)	3.34	
